# How the values were obtained:
# [1] = molecular target: T1, Glucocorticoid receptor (Homo sapiens) (UniProt P04150); test: Displacement of [3H]-dexamethasone from GR receptor in human IM-9 cytosolic extracts at 100 nM preincubated for 6 hrs followed by washout and second incubation with [3H]-dexamethasone for 3 hrs relative to control
# T1 sequence (whole entry): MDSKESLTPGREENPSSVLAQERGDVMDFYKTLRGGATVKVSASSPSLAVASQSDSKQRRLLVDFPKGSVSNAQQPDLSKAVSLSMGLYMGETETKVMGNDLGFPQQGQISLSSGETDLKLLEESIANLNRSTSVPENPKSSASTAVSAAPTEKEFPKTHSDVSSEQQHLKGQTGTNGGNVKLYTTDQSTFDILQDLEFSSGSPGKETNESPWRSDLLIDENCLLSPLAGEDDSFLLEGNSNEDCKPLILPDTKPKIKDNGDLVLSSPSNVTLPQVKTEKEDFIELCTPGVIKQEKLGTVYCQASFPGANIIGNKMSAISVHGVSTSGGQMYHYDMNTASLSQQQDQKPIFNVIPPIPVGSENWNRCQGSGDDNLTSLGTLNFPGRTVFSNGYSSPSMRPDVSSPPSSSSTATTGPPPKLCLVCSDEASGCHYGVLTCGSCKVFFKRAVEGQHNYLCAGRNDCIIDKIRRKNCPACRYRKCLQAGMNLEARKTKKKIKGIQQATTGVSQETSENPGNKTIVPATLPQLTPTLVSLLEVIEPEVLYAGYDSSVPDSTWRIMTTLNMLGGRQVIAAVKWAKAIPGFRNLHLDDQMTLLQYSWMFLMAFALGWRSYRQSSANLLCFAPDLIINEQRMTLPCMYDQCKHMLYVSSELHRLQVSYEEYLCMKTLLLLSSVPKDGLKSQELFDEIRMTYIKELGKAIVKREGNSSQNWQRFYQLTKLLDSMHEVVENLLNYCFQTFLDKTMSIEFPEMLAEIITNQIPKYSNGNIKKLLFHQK
# Outline: (§1)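 IM-9 cytosol (240 µg/assay) preincubated 6 h with ligand (100 nM, or 60 nM for cortisol). Unbound ligand was stripped with activated charcoal and centrifugation, then 3 nM [3H]-dexamethasone was added. Binding was read after 1, 2, 3, 4, 16 or 24 h of second incubation as % inhibition of control specific binding, in duplicate.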
# [2] = molecular target: T1, Glucocorticoid receptor (Homo sapiens); test: Displacement of [3H]-dexamethasone from GR receptor in human IM-9 cytosolic extracts using buffer solution without beta-mercaptoethanol at 100 nM preincubated for 6 hrs followed by washout and second incubation with [3H]-dexamethasone for 3 hrs relative to control
# Outline: (§2)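 Repeat of the wash-out protocol in buffers free of β-mercaptoethanol, with a second batch of dexamethasone mesylate. IM-9 cytosol (240 µg/assay) preincubated 6 h at 100 nM (cortisol 60 nM), charcoal-stripped and centrifuged, then given 3 nM [3H]-dexamethasone. Binding was read before wash-out or at 1–24 h as % inhibition of control, in duplicate.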
# [3] = molecular target: T1, Glucocorticoid receptor (Homo sapiens); test: Displacement of [3H]-dexamethasone from GR receptor in human IM-9 cytosolic extracts at 100 nM preincubated for 6 hrs followed by washout and second incubation with [3H]-dexamethasone for 1 hr relative to control; outline: as §1
# [4] = molecular target: T1, Glucocorticoid receptor (Homo sapiens); test: Displacement of [3H]-dexamethasone from GR receptor in human IM-9 cytosolic extracts using buffer solution without beta-mercaptoethanol at 100 nM preincubated for 6 hrs followed by washout and second incubation with [3H]-dexamethasone for 16 hrs relative to control; outline: as §2
# [5] = molecular target: T1, Glucocorticoid receptor (Homo sapiens); test: Displacement of [3H]-dexamethasone from GR receptor in human IM-9 cytosolic extracts at 100 nM preincubated for 6 hrs followed by [3H]-dexamethasone addition relative to control
# [6] = molecular target: T1, Glucocorticoid receptor (Homo sapiens); test: Displacement of [3H]-dexamethasone from GR receptor in human IM-9 cytosolic extracts using buffer solution without beta-mercaptoethanol at 100 nM preincubated for 6 hrs followed by washout and second incubation with [3H]-dexamethasone for 24 hrs relative to control; outline: as §2
# [7] = molecular target: T1, Glucocorticoid receptor (Homo sapiens); test: Displacement of [3H]-dexamethasone from GR receptor in human IM-9 cytosolic extracts using buffer solution without beta-mercaptoethanol at 100 nM preincubated for 6 hrs followed by washout and second incubation with [3H]-dexamethasone for 4 hrs relative to control; outline: as §2
# [8] = molecular target: T1, Glucocorticoid receptor (Homo sapiens); test: Displacement of [3H]-dexamethasone from GR receptor in human IM-9 cytosolic extracts using buffer solution without beta-mercaptoethanol at 100 nM preincubated for 6 hrs followed by [3H]-dexamethasone addition relative to control; outline: as §2
# [9] = molecular target: T1, Glucocorticoid receptor (Homo sapiens); test: Displacement of [3H]-dexamethasone from GR receptor in human IM-9 cytosolic extracts at 100 nM preincubated for 6 hrs followed by washout and second incubation with [3H]-dexamethasone for 24 hrs relative to control; outline: as §1
# [10] = molecular target: T1, Glucocorticoid receptor (Homo sapiens); test: Displacement of [3H]-dexamethasone from GR receptor in human IM-9 cytosolic extracts using buffer solution without beta-mercaptoethanol at 100 nM preincubated for 6 hrs followed by washout and second incubation with [3H]-dexamethasone for 1 hr relative to control; outline: as §2
# [11] = molecular target: T1, Glucocorticoid receptor (Homo sapiens); test: Displacement of [3H]-dexamethasone from GR receptor in human IM-9 cytosolic extracts at 100 nM preincubated for 6 hrs followed by washout and second incubation with [3H]-dexamethasone for 2 hrs relative to control; outline: as §1
# [12] = molecular target: T1, Glucocorticoid receptor (Homo sapiens); test: Displacement of [3H]-dexamethasone from GR receptor in human IM-9 cytosolic extracts at 100 nM preincubated for 6 hrs followed by washout and second incubation with [3H]-dexamethasone for 16 hrs relative to control; outline: as §1
# [13] = molecular target: T1, Glucocorticoid receptor (Homo sapiens); test: Displacement of [3H]-dexamethasone from GR receptor in human IM-9 cytosolic extracts using buffer solution without beta-mercaptoethanol at 100 nM preincubated for 6 hrs followed by washout and second incubation with [3H]-dexamethasone for 2 hrs relative to control; outline: as §2
# [14] = molecular target: T1, Glucocorticoid receptor (Homo sapiens); test: Displacement of [3H]-dexamethasone from human GR receptor at 1 uM relative to control
# Outline: (§3)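 Human GR radioligand binding with soluble receptor from IM-9 cells and 1.5 nM [3H]-dexamethasone, with test ligand at 1 µM or 0.1 µM. Specific binding reported as % inhibition of control, in duplicate.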
# [15] = molecular target: T1, Glucocorticoid receptor (Homo sapiens); test: Displacement of [3H]-dexamethasone from human GR receptor at 0.1 uM relative to control; outline: as §3
# [16] = molecular target: T1, Glucocorticoid receptor (Homo sapiens); test: Displacement of [3H]-dexamethasone from GR receptor in human IM-9 cytosolic extracts at 100 nM preincubated for 6 hrs followed by washout and second incubation with [3H]-dexamethasone for 4 hrs relative to control; outline: as §1
# [17] = molecular target: T1, Glucocorticoid receptor (Homo sapiens); test: Displacement of [3H]-dexamethasone from GR receptor in human IM-9 cytosolic extracts at 60 nM preincubated for 6 hrs followed by washout and second incubation with [3H]-dexamethasone for 24 hrs relative to control; outline: as §1
# [18] = molecular target: T1, Glucocorticoid receptor (Homo sapiens); test: Displacement of [3H]-dexamethasone from GR receptor in human IM-9 cytosolic extracts at 60 nM preincubated for 6 hrs followed by washout and second incubation with [3H]-dexamethasone for 16 hrs relative to control; outline: as §1
# [19] = molecular target: T1, Glucocorticoid receptor (Homo sapiens); test: Displacement of [3H]-dexamethasone from GR receptor in human IM-9 cytosolic extracts using buffer solution without beta-mercaptoethanol at 60 nM preincubated for 6 hrs followed by washout and second incubation with [3H]-dexamethasone for 16 hrs relative to control; outline: as §2
# [20] = molecular target: T1, Glucocorticoid receptor (Homo sapiens); test: Displacement of [3H]-dexamethasone from GR receptor in human IM-9 cytosolic extracts using buffer solution without beta-mercaptoethanol at 60 nM preincubated for 6 hrs followed by [3H]-dexamethasone addition relative to control; outline: as §2
# [21] = molecular target: T1, Glucocorticoid receptor (Homo sapiens); test: Displacement of [3H]-dexamethasone from GR receptor in human IM-9 cytosolic extracts at 60 nM preincubated for 6 hrs followed by [3H]-dexamethasone addition relative to control
# [22] = molecular target: T1, Glucocorticoid receptor (Homo sapiens); test: Displacement of [3H]-dexamethasone from GR receptor in human IM-9 cytosolic extracts at 60 nM preincubated for 6 hrs followed by washout and second incubation with [3H]-dexamethasone for 4 hrs relative to control; outline: as §1
# [23] = molecular target: T1, Glucocorticoid receptor (Homo sapiens); test: Displacement of [3H]-dexamethasone from GR receptor in human IM-9 cytosolic extracts using buffer solution without beta-mercaptoethanol at 60 nM preincubated for 6 hrs followed by washout and second incubation with [3H]-dexamethasone for 24 hrs relative to control; outline: as §2
# [24] = molecular target: T1, Glucocorticoid receptor (Homo sapiens); test: Displacement of [3H]-dexamethasone from GR receptor in human IM-9 cytosolic extracts at 60 nM preincubated for 6 hrs followed by washout and second incubation with [3H]-dexamethasone for 1 hr relative to control; outline: as §1
# [25] = molecular target: T1, Glucocorticoid receptor (Homo sapiens); test: Displacement of [3H]-dexamethasone from GR receptor in human IM-9 cytosolic extracts at 60 nM preincubated for 6 hrs followed by washout and second incubation with [3H]-dexamethasone for 2 hrs relative to control; outline: as §1
# [26] = molecular target: T1, Glucocorticoid receptor (Homo sapiens); test: Displacement of [3H]-dexamethasone from GR receptor in human IM-9 cytosolic extracts at 60 nM preincubated for 6 hrs followed by washout and second incubation with [3H]-dexamethasone for 3 hrs relative to control; outline: as §1
inhibition [1],inhibition [2],inhibition [3],inhibition [4],inhibition [5],inhibition [6],inhibition [7],inhibition [8],inhibition [9],inhibition [10],inhibition [11],inhibition [12],inhibition [14],inhibition [15],SMILES,also measured
7%,-2%,7%,46%,93%,13%,3%,93%,23%,3%,3%,13%,,,C[C@@H]1C[C@H]2[C@@H]3CCC4=CC(=O)C=C[C@]4(C)[C@@]3(F)[C@@H](O)C[C@]2(C)[C@@]1(O)C(=O)COS(C)(=O)=O,
,-6%,-4%,37%,78%,8%,0%,78%,2%,-1%,,1%,92%,78%,CCN(CC(O)(CNC(=O)c1cnn(-c2ccc(F)cc2)c1N)C(F)(F)F)C(=O)c1c(Cl)ccc(NC(=O)CCl)c1Cl (configuration not stated),inhibition [13]: -8%
24%,,21%,-5%,74%,-2%,-10%,74%,,,17%,31%,96%,74%,C=CC(=O)Nc1ccc(Cl)c(C(=O)N(CC)CC(O)(CNC(=O)c2cnn(-c3ccc(F)cc3)c2N)C(F)(F)F)c1Cl (configuration not stated),inhibition [16]: 6%
,,,,,,,,,,,,,,C[C@]12CCC(=O)C=C1CC[C@@H]1[C@@H]2[C@@H](O)C[C@@]2(C)[C@H]1CC[C@]2(O)C(=O)CO,inhibition [17]: 12%; inhibition [18]: 5%; inhibition [19]: 16%; inhibition [20]: 69%; inhibition [21]: 69%; inhibition [22]: -1%; inhibition [23]: -8%; inhibition [24]: 3%; inhibition [25]: 6%; inhibition [26]: 4%

# Source: ChEMBL document CHEMBL3853336, “Novel selective glucocorticoid receptor agonists (SEGRAs) with a covalent warhead for long-lasting inhibition” (Bioorg Med Chem Lett, 2016)
